Measured values pooled from the literature.
Compare with care: the assays were run in different laboratories.
Target: cAMP-dependent protein kinase catalytic subunit beta (PRKACB, Homo sapiens, UniProt P22694)
Technique: competition with immobilised ligand

Compound | effect on | concentration | remaining binding
CCN1CCN(Cc2ccc(C(=O)Nc3ccc(C)c(Oc4ccc5c(c4)CC(=O)N5)c3)cc2C(F)(F)F)CC1 | binding | 1 µM | 80%
CN(C)c1nccc(-c2cnc3ncccn23)n1 | binding | 1 µM | 82%
O=C(NCC1CCOCC1)c1n[nH]cc1NC(=O)c1c(F)cccc1F | binding | 1 µM | 97%
CC1CCCN1c1nccc(-c2cnn3ncccc23)n1 (stereo not drawn) | binding | 1 µM | 89%
O=C(c1ccc(Nc2ncc(Cl)c(-c3cc4ccccc4s3)n2)cc1)N1CCC(N2CCCC2)CC1 | binding | 1 µM | 98%
C[C@@H]1CCN(c2nccc(-c3cnn4ncccc34)n2)C1 | binding | 1 µM | 72%
O=C(O)[C@@H]1[C@@H](Cn2nnc3ccccc3c2=O)CC[C@H]1C(=O)c1ccc(OCCC2CCOCC2)cc1 | cell-free assay | 1 µM | 100%
C[C@@H](c1ccc(-n2cnc3c(N)ncnc32)cc1)N1CCc2nn(C)c(Cc3ccccc3)c2C1=O | binding | 0.1 µM | 100%
COc1ccc2c(O[C@@H]3C[C@H]4C(=O)N[C@]5(C(=O)O)CC5/C=C\CCCCC[C@H](NC(=O)OC5CCCC5)C(=O)N4C3)cc(-c3csc(NC(=O)C(C)C)n3)nc2c1C (stereo partly drawn) | cell-free assay | 1 µM | 100%
c1cncc(-c2cccc(Nc3nccc(NC4CCCCC4)n3)c2)c1 | binding | 10 µM | 56%
CNC(=O)Nc1ccc2c(c1)[C@@]1(CC2)OC(=O)N(CC(=O)N(Cc2ccc(F)cc2)[C@@H](C)C(F)(F)F)C1=O | cell-free assay | 1 µM | 100%
O=C(NCCCN1CCOCC1)c1ccc(Nc2nccc(-c3cc4ccccc4s3)n2)cc1 | binding | 1 µM | 100%
O=C(O)c1cc(-c2ccc(C3CCNCC3)cc2)c2ccc(-c3ccc(C(F)(F)F)cc3)cc2c1 | cell-free assay | 1 µM | 100%
Nc1ncc2c(n1)-c1c([nH]c3ccc(C#CC4CC4)cc13)CCCC2 | binding | 1 µM | 86%
COc1cnc(Nc2cccc(S(N)(=O)=O)c2)nc1N1CCN(c2ccccc2)C(=O)C1 | binding | 1 µM | 99%
N[C@H]1CCN(c2nccc(-c3cnn4ncccc34)n2)C1 | binding | 1 µM | 83%
Cc1cnc(Nc2ccc(C(=O)N3CCC(N4CCCC4)CC3)cc2)nc1-c1cc2ccccc2s1 | binding | 1 µM | 85%
COc1cc(-c2cn(C3CCc4c(F)cccc4N(CC(F)(F)F)C3=O)nn2)ccc1-n1cnc(C)c1 (stereo not drawn) | cell-free assay | 1 µM | 95%
CN(C)c1nccc(-c2cnn3ncccc23)n1 | binding | 1 µM | 76%
CCCCN(CCCC)C(=O)CN1C[C@@H](c2cc(OC)c3c(c2)OCO3)[C@H](C(=O)O)[C@H]1CC(C)(C)CCC | cell-free assay | 1 µM | 100%
COc1cnc(Nc2cccc(S(N)(=O)=O)c2)nc1N1CCN(c2ccccc2)CC1 | binding | 1 µM | 85%
